Blank lines part the entries; values can stand above or below the compound they belong to.
Columns and labels:
[1] = biological target: Amyloid-beta precursor protein (Homo sapiens, UniProt P05067); test: Displacement of [125I]IMPY from amyloid beta (1 to 42) (unknown origin) after 3 hrs by gamma counting analysis
How it was run: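 Test compound ranged over 10^-4 to 10^-8.5 in ethanol, in 0.05% BSA, 1 mL total. Incubation was 3 h at room temperature, then GF/B filtration and gamma counting. IC50 came from three independent experiments, and Ki was derived by Cheng–Prusoff.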

Brain [2] = test: Ratio of drug level in brain after 2 mins to drug level in brain after 60 mins in ICR mouse; type: ADME, tissue-based; settings: in vivo
How it was run: (§1)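 Male normal ICR mice (5 weeks old), n = 5 per time point, received a tail-vein injection of [18F] tracer (740–1110 kBq/mL) in saline containing 10% EtOH. Mice were sacrificed at 2, 10, 30 and 60 min. Organs were removed, weighed and gamma-counted, and data were expressed as %ID/g.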

[3] = Ratio of drug level in brain to blood in ICR mouse after 2 mins; type: ADME, tissue-based; settings: brain and blood, read-out: BBR
How it was run: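 Male ICR mice (5 weeks) received the ¹⁸F tracer (740–1110 kBq/mL) in saline with 10% EtOH by tail-vein injection. Five mice per time point were sacrificed at 2, 10, 30 and 60 min. Organs were removed, weighed and gamma-counted, and expressed as %ID/g. The ratio is brain %ID/g over blood %ID/g at 2 min.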

Liver [4] = test: Biodistribution in ICR mouse liver assessed per gram of tissue at 740 to 1110 kBq/mL, iv measured 2 mins post-injection by gamma counting analysis; type: ADME, organism-based; settings: in vivo; how it was run: as §1
Heart [5] = test: Biodistribution in ICR mouse heart assessed per gram of tissue at 740 to 1110 kBq/mL, iv measured 10 mins post-injection by gamma counting analysis; type: ADME, organism-based; settings: in vivo; how it was run: as §1
Heart [6] = test: Biodistribution in ICR mouse heart assessed per gram of tissue at 740 to 1110 kBq/mL, iv measured 60 mins post-injection by gamma counting analysis; type: ADME, organism-based; settings: in vivo, 1 h; how it was run: as §1
Heart [7] = test: Biodistribution in ICR mouse heart assessed per gram of tissue at 740 to 1110 kBq/mL, iv measured 2 mins post-injection by gamma counting analysis; type: ADME, organism-based; settings: in vivo; how it was run: as §1
Intestine [8] = test: Biodistribution in ICR mouse intestine assessed per organ at 740 to 1110 kBq/mL, iv measured 60 mins post-injection by gamma counting analysis; type: ADME, organism-based; settings: in vivo, 1 h; how it was run: as §1
Intestine [9] = test: Biodistribution in ICR mouse intestine assessed per organ at 740 to 1110 kBq/mL, iv measured 30 mins post-injection by gamma counting analysis; type: ADME, organism-based; settings: in vivo, 0.5 h; how it was run: as §1
Spleen [10] = test: Biodistribution in ICR mouse spleen assessed per gram of tissue at 740 to 1110 kBq/mL, iv measured 2 mins post-injection by gamma counting analysis; type: ADME, organism-based; settings: in vivo; how it was run: as §1
Blood [11] = test: Biodistribution in ICR mouse blood assessed per gram of tissue at 740 to 1110 kBq/mL, iv measured 2 mins post-injection by gamma counting analysis; type: ADME, organism-based; settings: in vivo; how it was run: as §1
[12] = Partition coefficient, log D of the compound in n-octanol-PBS […] at pH 7.4; type: physicochemical
How it was run: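 [18F] tracer (1110 kBq) was added to 3.0 g n-octanol plus 3.0 g PBS (0.05 M, pH 7.4), vortexed 3 min at room temperature, then centrifuged 5 min at 3000 rpm.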

Stomach [13] = test: Biodistribution in ICR mouse stomach assessed per organ at 740 to 1110 kBq/mL, iv measured 2 mins post-injection by gamma counting analysis; type: ADME, organism-based; settings: in vivo; how it was run: as §1
Kidney [14] = test: Biodistribution in ICR mouse kidney assessed per gram of tissue at 740 to 1110 kBq/mL, iv measured 10 mins post-injection by gamma counting analysis; type: ADME, organism-based; settings: in vivo; how it was run: as §1
Stomach [15] = test: Biodistribution in ICR mouse stomach assessed per organ at 740 to 1110 kBq/mL, iv measured 30 mins post-injection by gamma counting analysis; type: ADME, organism-based; settings: in vivo, 0.5 h; how it was run: as §1
Spleen [16] = test: Biodistribution in ICR mouse spleen assessed per gram of tissue at 740 to 1110 kBq/mL, iv measured 10 mins post-injection by gamma counting analysis; type: ADME, organism-based; settings: in vivo; how it was run: as §1
Brain [17] = test: Biodistribution in ICR mouse brain assessed per gram of tissue at 740 to 1110 kBq/mL, iv measured 10 mins post-injection by gamma counting analysis; type: ADME, organism-based; settings: in vivo; how it was run: as §1
Blood [18] = test: Biodistribution in ICR mouse blood assessed per gram of tissue at 740 to 1110 kBq/mL, iv measured 30 mins post-injection by gamma counting analysis; type: ADME, organism-based; settings: in vivo, 0.5 h; how it was run: as §1
Lung [19] = test: Biodistribution in ICR mouse lung assessed per gram of tissue at 740 to 1110 kBq/mL, iv measured 2 mins post-injection by gamma counting analysis; type: ADME, organism-based; settings: in vivo; how it was run: as §1
Lung [20] = test: Biodistribution in ICR mouse lung assessed per gram of tissue at 740 to 1110 kBq/mL, iv measured 30 mins post-injection by gamma counting analysis; type: ADME, organism-based; settings: in vivo, 0.5 h; how it was run: as §1
Liver [21] = test: Biodistribution in ICR mouse liver assessed per gram of tissue at 740 to 1110 kBq/mL, iv measured 30 mins post-injection by gamma counting analysis; type: ADME, organism-based; settings: in vivo, 0.5 h; how it was run: as §1
Brain [22] = test: Biodistribution in ICR mouse brain assessed per gram of tissue at 740 to 1110 kBq/mL, iv measured 30 mins post-injection by gamma counting analysis; type: ADME, organism-based; settings: in vivo, 0.5 h; how it was run: as §1
Blood [23] = test: Biodistribution in ICR mouse blood assessed per gram of tissue at 740 to 1110 kBq/mL, iv measured 60 mins post-injection by gamma counting analysis; type: ADME, organism-based; settings: in vivo, 1 h; how it was run: as §1
Heart [24] = test: Biodistribution in ICR mouse heart assessed per gram of tissue at 740 to 1110 kBq/mL, iv measured 30 mins post-injection by gamma counting analysis; type: ADME, organism-based; settings: in vivo, 0.5 h; how it was run: as §1
Bone [25] = test: Biodistribution in ICR mouse bone assessed per gram of tissue at 740 to 1110 kBq/mL, iv measured 10 mins post-injection by gamma counting analysis; type: ADME, organism-based, Bone element; settings: in vivo; how it was run: as §1
Blood [26] = test: Biodistribution in ICR mouse blood assessed per gram of tissue at 740 to 1110 kBq/mL, iv measured 10 mins post-injection by gamma counting analysis; type: ADME, organism-based; settings: in vivo; how it was run: as §1
Intestine [27] = test: Biodistribution in ICR mouse intestine assessed per organ at 740 to 1110 kBq/mL, iv measured 10 mins post-injection by gamma counting analysis; type: ADME, organism-based; settings: in vivo; how it was run: as §1
Bone [28] = test: Biodistribution in ICR mouse bone assessed per gram of tissue at 740 to 1110 kBq/mL, iv measured 60 mins post-injection by gamma counting analysis; type: ADME, organism-based, Bone element; settings: in vivo, 1 h; how it was run: as §1
Lung [29] = test: Biodistribution in ICR mouse lung assessed per gram of tissue at 740 to 1110 kBq/mL, iv measured 60 mins post-injection by gamma counting analysis; type: ADME, organism-based; settings: in vivo, 1 h; how it was run: as §1
Brain [30] = test: Biodistribution in ICR mouse brain assessed per gram of tissue at 740 to 1110 kBq/mL, iv measured 60 mins post-injection by gamma counting analysis; type: ADME, organism-based; settings: in vivo, 1 h; how it was run: as §1
Bone [31] = test: Biodistribution in ICR mouse bone assessed per gram of tissue at 740 to 1110 kBq/mL, iv measured 2 mins post-injection by gamma counting analysis; type: ADME, organism-based, Bone element; settings: in vivo; how it was run: as §1
Intestine [32] = test: Biodistribution in ICR mouse intestine assessed per organ at 740 to 1110 kBq/mL, iv measured 2 mins post-injection by gamma counting analysis; type: ADME, organism-based; settings: in vivo; how it was run: as §1
Kidney [33] = test: Biodistribution in ICR mouse kidney assessed per gram of tissue at 740 to 1110 kBq/mL, iv measured 60 mins post-injection by gamma counting analysis; type: ADME, organism-based; settings: in vivo, 1 h; how it was run: as §1
Liver [34] = test: Biodistribution in ICR mouse liver assessed per gram of tissue at 740 to 1110 kBq/mL, iv measured 10 mins post-injection by gamma counting analysis; type: ADME, organism-based; settings: in vivo; how it was run: as §1
Kidney [35] = test: Biodistribution in ICR mouse kidney assessed per gram of tissue at 740 to 1110 kBq/mL, iv measured 2 mins post-injection by gamma counting analysis; type: ADME, organism-based; settings: in vivo; how it was run: as §1
Brain [36] = test: Biodistribution in ICR mouse brain assessed per gram of tissue at 740 to 1110 kBq/mL, iv measured 2 mins post-injection by gamma counting analysis; type: ADME, organism-based; settings: in vivo; how it was run: as §1
Stomach [37] = test: Biodistribution in ICR mouse stomach assessed per organ at 740 to 1110 kBq/mL, iv measured 10 mins post-injection by gamma counting analysis; type: ADME, organism-based; settings: in vivo; how it was run: as §1
Spleen [38] = test: Biodistribution in ICR mouse spleen assessed per gram of tissue at 740 to 1110 kBq/mL, iv measured 30 mins post-injection by gamma counting analysis; type: ADME, organism-based; settings: in vivo, 0.5 h; how it was run: as §1
Lung [39] = test: Biodistribution in ICR mouse lung assessed per gram of tissue at 740 to 1110 kBq/mL, iv measured 10 mins post-injection by gamma counting analysis; type: ADME, organism-based; settings: in vivo; how it was run: as §1
Stomach [40] = test: Biodistribution in ICR mouse stomach assessed per organ at 740 to 1110 kBq/mL, iv measured 60 mins post-injection by gamma counting analysis; type: ADME, organism-based; settings: in vivo, 1 h; how it was run: as §1
Kidney [41] = test: Biodistribution in ICR mouse kidney assessed per gram of tissue at 740 to 1110 kBq/mL, iv measured 30 mins post-injection by gamma counting analysis; type: ADME, organism-based; settings: in vivo, 0.5 h; how it was run: as §1
Spleen [42] = test: Biodistribution in ICR mouse spleen assessed per gram of tissue at 740 to 1110 kBq/mL, iv measured 60 mins post-injection by gamma counting analysis; type: ADME, organism-based; settings: in vivo, 1 h; how it was run: as §1
Liver [43] = test: Biodistribution in ICR mouse liver assessed per gram of tissue at 740 to 1110 kBq/mL, iv measured 60 mins post-injection by gamma counting analysis; type: ADME, organism-based; settings: in vivo, 1 h; how it was run: as §1
Bone [44] = test: Biodistribution in ICR mouse bone assessed per gram of tissue at 740 to 1110 kBq/mL, iv measured 30 mins post-injection by gamma counting analysis; type: ADME, organism-based, Bone element; settings: in vivo, 0.5 h; how it was run: as §1

Chain of Amyloid-beta precursor protein (P05067 whole entry): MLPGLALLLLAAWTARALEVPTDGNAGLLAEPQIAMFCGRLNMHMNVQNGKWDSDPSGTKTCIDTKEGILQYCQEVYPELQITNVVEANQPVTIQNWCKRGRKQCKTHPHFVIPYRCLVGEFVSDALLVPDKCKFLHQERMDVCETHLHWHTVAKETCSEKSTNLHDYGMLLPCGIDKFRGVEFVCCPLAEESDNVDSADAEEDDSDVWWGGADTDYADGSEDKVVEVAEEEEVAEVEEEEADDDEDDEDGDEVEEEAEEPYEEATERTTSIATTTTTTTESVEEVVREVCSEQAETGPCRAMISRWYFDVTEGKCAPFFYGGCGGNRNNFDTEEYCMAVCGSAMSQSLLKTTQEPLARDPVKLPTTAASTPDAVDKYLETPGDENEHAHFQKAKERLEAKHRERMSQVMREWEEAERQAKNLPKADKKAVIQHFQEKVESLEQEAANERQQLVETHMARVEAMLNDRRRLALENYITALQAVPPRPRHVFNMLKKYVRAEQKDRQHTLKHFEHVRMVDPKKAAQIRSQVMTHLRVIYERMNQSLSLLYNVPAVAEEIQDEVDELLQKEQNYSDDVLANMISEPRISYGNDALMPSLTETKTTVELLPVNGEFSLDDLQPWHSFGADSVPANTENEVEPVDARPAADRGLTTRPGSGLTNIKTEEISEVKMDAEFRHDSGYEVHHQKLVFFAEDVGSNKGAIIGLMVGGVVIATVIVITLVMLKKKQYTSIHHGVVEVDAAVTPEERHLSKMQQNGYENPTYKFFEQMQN

- Ki [1]: 31.5 nM
Compound: CN(CCCF)c1ccc(-c2cc3ccccc3[nH]2)cc1

- Ratio (Brain [2]): 1.17
- Kp at 2 min [3]: 0.52
Compound: OCCOc1ccc(-c2cc3cc([125I])ccc3[nH]2)cc1

- Drug uptake (Liver [4]): 10.47 %ID
- Drug uptake (Heart [5]): 4.95 %ID
- Drug uptake (Heart [6]): 3.81 %ID
- Drug uptake (Heart [7]): 6.76 %ID
- Drug uptake (Intestine [8]): 11.04 %ID
- Drug uptake (Intestine [9]): 9 %ID
- Drug uptake (Spleen [10]): 2.73 %ID
- Drug uptake (Blood [11]): 3.38 %ID
- logD [12]: 3.61
- Drug uptake (Stomach [13]): 1.38 %ID
- Drug uptake (Kidney [14]): 5.62 %ID
- Drug uptake (Stomach [15]): 1.43 %ID
- Drug uptake (Spleen [16]): 3.97 %ID
- Drug uptake (Brain [17]): 5.07 %ID
- Drug uptake (Blood [18]): 4.21 %ID
- Drug uptake (Lung [19]): 6.57 %ID
- Drug uptake (Lung [20]): 4.27 %ID
- Ratio (Brain [2]): 2.1
- Drug uptake (Liver [21]): 4.86 %ID
- Drug uptake (Brain [22]): 3.41 %ID
- Drug uptake (Blood [23]): 4.37 %ID
- Drug uptake (Heart [24]): 3.71 %ID
- Drug uptake (Bone [25]): 4.13 %ID
- Drug uptake (Blood [26]): 3.81 %ID
- Drug uptake (Intestine [27]): 9.06 %ID
- Drug uptake (Bone [28]): 9.71 %ID
- Drug uptake (Lung [29]): 3.57 %ID
- Kp at 2 min [3]: 1.72
- Drug uptake (Brain [30]): 2.77 %ID
- Drug uptake (Bone [31]): 2.05 %ID
- Drug uptake (Intestine [32]): 6.5 %ID
- Drug uptake (Kidney [33]): 3.54 %ID
- Drug uptake (Liver [34]): 8.38 %ID
- Drug uptake (Kidney [35]): 9.66 %ID
- Drug uptake (Brain [36]): 5.82 %ID
- Drug uptake (Stomach [37]): 1.54 %ID
- Drug uptake (Spleen [38]): 3.23 %ID
- Drug uptake (Lung [39]): 5.81 %ID
- Drug uptake (Stomach [40]): 1.09 %ID
- Drug uptake (Kidney [41]): 4.17 %ID
- Drug uptake (Spleen [42]): 2.71 %ID
- Drug uptake (Liver [43]): 4.15 %ID
- Drug uptake (Bone [44]): 5.95 %ID
Compound: CN(CC[18F])c1ccc(-c2cc3ccccc3[nH]2)cc1

From ChEMBL document CHEMBL2396535, “Synthesis and biological evaluation of 18F-labled 2-phenylindole derivatives as PET imaging probes for β-amyloid plaques” (Bioorg Med Chem, 2013)
